Laboratory results taken from PMC6852796 (Asian Pacific Journal of Cancer Prevention : APJCP, 2019).
Where “and” joins values, the source holds several entries; their conditions need not be identical. Equal values may be shown once.

Assays:
[1] = Glycation related cytotoxicity: test compound only, no MGO; assay type: cell-based, murine; details: mouse, RAW 264.7 macrophages
[2] = system: LPS-induced nitric oxide production in RAW 264.7 macrophages; assay: Anti-inflammatory; assay type: cell-based, murine; details: Mus musculus, RAW264.7, 24 h, read-out: NOS-IC50 value
Method in brief: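 Cells (2 x 10^5/well) were exposed to test compound (5-200 μg/mL) plus LPS 10 μg/mL for 24 h. Medium was mixed 1:1 with Griess reagent (1% sulfanilamide in 5% phosphoric acid; 0.1% naphthylethylenediamine-HCl) for 10 min at RT. A550 was read and nitrite taken from a sodium nitrite standard curve.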

[3] = target: T1, Crude porcine PL type II (pancreatic lipase) (Sus scrofa, UniProt P00591); assay: In vitro PL activity spectrophotometric assay; assay type: biochemical; details: PL-IC50 value, p-NPB substrate, 37 °C
T1 sequence (P00591 1-450): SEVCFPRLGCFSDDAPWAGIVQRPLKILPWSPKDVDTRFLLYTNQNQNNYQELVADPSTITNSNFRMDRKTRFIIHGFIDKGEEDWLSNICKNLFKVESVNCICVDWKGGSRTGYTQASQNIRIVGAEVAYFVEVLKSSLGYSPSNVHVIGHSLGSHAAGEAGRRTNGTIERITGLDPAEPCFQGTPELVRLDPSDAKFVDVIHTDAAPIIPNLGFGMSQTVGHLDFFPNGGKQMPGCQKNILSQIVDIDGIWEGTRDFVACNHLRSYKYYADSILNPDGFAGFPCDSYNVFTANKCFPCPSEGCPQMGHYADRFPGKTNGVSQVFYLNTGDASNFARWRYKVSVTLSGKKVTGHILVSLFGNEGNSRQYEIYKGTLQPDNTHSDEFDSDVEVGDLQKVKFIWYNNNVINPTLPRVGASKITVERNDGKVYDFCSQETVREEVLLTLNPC

[4] = Selective cytotoxicity SRB assay, periodontal fibroblasts; assay type: cell-based; details: human, primary periodontal ligament fibroblasts (PDL), noncancerous
Method in brief: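 Primary human periodontal fibroblasts served as a noncancerous counter-screen for selective cytotoxicity. […] Assays were run in triplicate and reported as mean ± SD (n=3).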

[5] = NOS related cytotoxicity, SRB viability of RAW 264.7; assay type: cell-based, murine; details: mouse, RAW 264.7 macrophages
Method in brief: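 RAW 264.7 macrophages were maintained in high-glucose DMEM with 10% FBS and penicillin/streptomycin/[…] at 37 °C in humidified 5% CO2. The test compound's effect on their viability was measured by sulforhodamine B colorimetric staining, run alongside the LPS-stimulated nitrite assay.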

[6] = system: RAW 264.7 murine macrophages; assay: Glycation related cytotoxicity: test compound only, no MGO; assay type: cell-based; details: RAW264.7, in absence of MGO, 48 hr, SRB
[7] = system: Methylglyoxal induced cytotoxicity in RAW264.7 murine macrophages; assay: Antiglycation determination via methylglyoxal induced cytotoxicity; assay type: cell-based; details: RAW264.7, MGO 300 µM, 48 hr, SRB

Compound	IC50 [2]	IC50 [3]	IC50 at 48 h [1]	IC50 at 72 h [4]	IC50 at 24 h [5]	Glycation related Cytotox.-IC50 value [6]	IC50 ([6]; read-out: Glycation related Cytotox.-IC50 value)	Glycation-IC50 value [7]	IC50 ([7]; read-out: Glycation-IC50 value)
CCc1ccc(Nc2c(F)cc3c(=O)c(C(=O)O)cn(C4CC4)c3c2[N+](=O)[O-])cc1 [3a, 1-cyclopropyl-7-(4-ethyl-phenylamino)-6-fluoro-8-nitro-4-oxo-1,4-dihydro-quinoline-3-carboxylic acid]	309 µM and 127 µg/mL	21.6 µM	437 µM and 180 µg/mL	437 µM and 180 µg/mL	> 200 µg/mL	–	–	–	–
CCCCc1ccc(Nc2c(F)cc3c(=O)c(C(=O)O)cn(C4CC4)c3c2[N+](=O)[O-])cc1 [3b, 7-(4-butyl-phenylamino)-1-cyclopropyl-6-fluoro-8-nitro-4-oxo-1,4-dihydro-quinoline-3-carboxylic acid]	10.5 µg/mL and 23.8 µM	23.1 µM and 23.2 µM	–	416 µM and 183 µg/mL	144 µg/mL and 327 µM	–	–	–	–
N=C(N)NN [Aminogaunidine, Aminoguanidine, reference compound]	–	–	–	–	–	(596.62±148.8 µg/mL )	5390 ± 1350 µM	(0.34±0.0 µg/mL)	3.1 ± 0.35 µM
COc1ccc2c(c1)c(CC(=O)O)c(C)n2C(=O)c1ccc(Cl)cc1 [Indomethacin, reference compound]	212 µM and 75.9 µg/mL	–	–	–	> 200 µg/mL	–	–	–	–

Second part, led by results:

IC50 [2]	IC50 [3]	Compound	IC50 at 48 h [1]	IC50 at 72 h [4]	IC50 at 24 h [5]	Glycation related Cytotox.-IC50 value [6]	IC50 ([6]; read-out: Glycation related Cytotox.-IC50 value)	Glycation-IC50 value [7]	IC50 ([7]; read-out: Glycation-IC50 value)
60 µM and 22.9 µg/mL	22.3 µM and 23.9 µM	CCc1ccc(Nc2c(F)cc3c(=O)c(C(=O)O)cn(C4CC4)c3c2N)cc1 [4a, 8-amino-1-cyclopropyl-7-(4-ethyl-phenylamino)-6-fluoro-4-oxo-1,4-dihydro-quinoline-3-carboxylic acid]	3.05 µM and 1.2 µg/mL	37.1 µM and 14.2 µg/mL	> 200 µg/mL	–	–	–	–
29.8 µM and 12.2 µg/mL	74.7 µM and 69.6 µM	CCCCc1ccc(Nc2c(F)cc3c(=O)c(C(=O)O)cn(C4CC4)c3c2N)cc1 [4b, 8-amino-7-(4-butyl-phenylamino)-1-cyclopropyl-6-fluoro-4-oxo-1,4-dihydro-quinoline-3-carboxylic acid]	8.51 µM and 3.5 µg/mL	407 µM and 167 µg/mL	> 200 µg/mL	–	–	–	–
51.5 µM and 20.2 µg/mL	95.5 µM and 95.6 µM	CCc1ccc(-n2nnc3c4c(cc(F)c32)c(=O)c(C(=O)O)cn4C2CC2)cc1 [5a, 9-cyclopropyl-3-(4-ethyl-phenyl)-4-fluoro-6-oxo-6,9-dihydro-3H-[1,2,3]triazolo[4,5-h]quinoline-7-carboxylic acid]	84.1 µM and 33 µg/mL	155 µM and 60.8 µg/mL	> 200 µg/mL	–	–	–	–
98.8 µM and 41.5 µg/mL	88.6 µM and 88.7 µM	CCCCc1ccc(-n2nnc3c4c(cc(F)c32)c(=O)c(C(=O)O)cn4C2CC2)cc1 [5b, 3-(4-butyl-phenyl)-9-cyclopropyl-4-fluoro-6-oxo-6,9-dihydro-3H-[1,2,3]triazolo[4,5-h]quinoline-7-carboxylic acid]	161 µM and 67.7 µg/mL	42.5 µM and 17.9 µg/mL	> 200 µg/mL	–	–	–	–
